Experimental data taken from ChEMBL document CHEMBL1152439, “Calcitriol derivatives with two different side chains at C-20. V. Potent inhibitors of mammary carcinogenesis and inducers of leukemia differentiation” (J Med Chem, 2009).
The source made the active and inactive calls. No cut-off for these calls is given here.

Experiments:
NB-4 [1] = assay: Induction of cell differentiation in human NB4 cells assessed as induction of induction of cell surface marker CD11b expression at 1 nM after 48 hrs; format: functional, cell-based
Method in brief: (§1)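 NB4 human promyelocytic leukemia cells kept in log-phase suspension in RPMI 1640 with 10% […] iron-supplemented bovine calf serum, 37 °C, 5% CO₂. Exposed to compounds at 1 nM for 48 h; 1 × 10⁶ cells washed twice in PBS, then labelled with MY4-RD1 and Mo1-FITC antibodies to measure surface CD14 and CD11b expression.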

NB-4 [2] = assay: Induction of cell differentiation in human NB4 cells assessed as induction of induction of cell surface marker CD14 expression at 1 nM after 48 hrs; format: functional, cell-based; method in brief: as §1
[3] = Antiproliferative activity against human MCF10CA1a after 3 days by [3H]thymidine uptake assay; format: functional

For C=C1/C(=C\C=C2/CCC[C@]3(C)[C@@H]([C@@H](C/C=C\C(O)(C(F)(F)F)C(F)(F)F)CCCC(C)(C)O)CC[C@@H]23)C[C@@H](O)C[C@@H]1F, the Activity (NB-4 [1]; tested as the 2H-labelled form) was “Active” and the Activity (NB-4 [2]; tested as the 2H-labelled form) was “Active”.
Work on [2H]C([2H])([2H])C(O)(CCC[C@@H](C/C=C\C(O)(C(F)(F)F)C(F)(F)F)[C@H]1CC[C@H]2/C(=C/C=C3/C[C@@H](O)C[C@H](O)C3=C)CCC[C@]12C)C([2H])([2H])[2H] yielded an IC50 [3] of 1.6 nM.
In the case of [2H]C([2H])([2H])C(O)(CCC[C@H](C/C=C\C(O)(C(F)(F)F)C(F)(F)F)[C@H]1CC[C@H]2/C(=C/C=C3C[C@@H](O)C[C@H](O)C3)CCC[C@]12C)C([2H])([2H])[2H], the IC50 [3] is reported as 0.43 nM.
With [2H]C([2H])([2H])C(O)(CCC[C@H](CC#CC(O)(C(F)(F)F)C(F)(F)F)[C@H]1CC[C@H]2/C(=C/C=C3/C[C@@H](O)C[C@H](F)C3=C)CCC[C@]12C)C([2H])([2H])[2H] the IC50 [3] was 1.6 nM.
With [2H]C([2H])([2H])C(O)(CCC[C@H](C/C=C\C(O)(C(F)(F)F)C(F)(F)F)[C@H]1CC[C@H]2/C(=C/C=C3/C[C@@H](O)C[C@H](F)C3=C)CCC[C@]12C)C([2H])([2H])[2H] the IC50 [3] was 6.9 nM.
For C=C1/C(=C\C=C2/CCC[C@]3(C)[C@@H]([C@@H](CC#CC(O)(C(F)(F)F)C(F)(F)F)CCCC(C)(C)O)CC[C@@H]23)C[C@@H](O)C[C@@H]1F, the Activity (NB-4 [1]; tested as the 2H-labelled form) was “Active” and the Activity (NB-4 [2]; tested as the 2H-labelled form) was “Active”.
In the case of [2H]C([2H])([2H])C(O)(CCC[C@H](C/C=C\C(O)(C(F)(F)F)C(F)(F)F)[C@H]1CC[C@H]2/C(=C/C=C3/C[C@@H](O)C[C@H](O)C3=C)CCC[C@]12C)C([2H])([2H])[2H], the IC50 [3] is reported as 0.56 nM.
Work on [2H]C([2H])([2H])C(O)(CCC[C@@H](CC#CC(O)(C(F)(F)F)C(F)(F)F)[C@H]1CC[C@H]2/C(=C/C=C3/C[C@@H](O)C[C@H](O)C3=C)CCC[C@]12C)C([2H])([2H])[2H] yielded an IC50 [3] of 0.062 nM.
With CC(C)(O)CCC[C@H](C/C=C\C(O)(C(F)(F)F)C(F)(F)F)[C@H]1CC[C@H]2/C(=C/C=C3C[C@@H](O)C[C@H](O)C3)CCC[C@]12C the Activity (NB-4 [1]; tested as the 2H-labelled form) was “Active” and the Activity (NB-4 [2]; tested as the 2H-labelled form) was “Active”.
With [2H]C([2H])([2H])C(O)(CCC[C@@H](C/C=C\C(O)(C(F)(F)F)C(F)(F)F)[C@H]1CC[C@H]2/C(=C/C=C3C[C@@H](O)C[C@H](O)C3)CCC[C@]12C)C([2H])([2H])[2H] the IC50 [3] was 3.2 nM.
For [2H]C([2H])([2H])C(O)(CCC[C@H](CC#CC(O)(C(F)(F)F)C(F)(F)F)[C@H]1CC[C@H]2/C(=C/C=C3C[C@@H](O)C[C@H](O)C3)CCC[C@]12C)C([2H])([2H])[2H], the IC50 [3] was 0.19 nM.
For C=C1/C(=C\C=C2/CCC[C@]3(C)[C@@H]([C@H](C)CCCC(C)(C)O)CC[C@@H]23)C[C@@H](O)C[C@@H]1O, the Activity (NB-4 [1]) was “Active” and the Activity (NB-4 [2]) was “Active”.
Compound [2H]C([2H])([2H])C(O)(CCC[C@@H](CC#CC(O)(C(F)(F)F)C(F)(F)F)[C@H]1CC[C@H]2/C(=C/C=C3C[C@@H](O)C[C@H](O)C3)CCC[C@]12C)C([2H])([2H])[2H] has an IC50 [3] of 0.12 nM.
With C=C1/C(=C\C=C2/CCC[C@]3(C)[C@@H]([C@@H](C/C=C\C(O)(C(F)(F)F)C(F)(F)F)CCCC(C)(C)O)CC[C@@H]23)C[C@@H](O)C[C@@H]1O the Activity (NB-4 [1]; tested as the 2H-labelled form) was “Active” and the Activity (NB-4 [2]; tested as the 2H-labelled form) was “Active”.
[2H]C([2H])([2H])C(O)(CCC[C@@H](CC#CC(O)(C(F)(F)F)C(F)(F)F)[C@H]1CC[C@H]2/C(=C/C=C3/C[C@@H](O)C[C@H](F)C3=C)CCC[C@]12C)C([2H])([2H])[2H] showed an IC50 [3] of 0.56 nM.
For C=C1/C(=C\C=C2/CCC[C@]3(C)[C@@H]([C@H](C/C=C\C(O)(C(F)(F)F)C(F)(F)F)CCCC(C)(C)O)CC[C@@H]23)C[C@@H](O)C[C@@H]1O, the Activity (NB-4 [1]; tested as the 2H-labelled form) was “Active” and the Activity (NB-4 [2]; tested as the 2H-labelled form) was “Active”.
In the case of [2H]C([2H])([2H])C(O)(CCC[C@H](CC#CC(O)(C(F)(F)F)C(F)(F)F)[C@H]1CC[C@H]2/C(=C/C=C3/C[C@@H](O)C[C@H](O)C3=C)CCC[C@]12C)C([2H])([2H])[2H], the IC50 [3] is reported as 0.053 nM.
With [2H]C([2H])([2H])C(O)(CCC[C@@H](C/C=C\C(O)(C(F)(F)F)C(F)(F)F)[C@H]1CC[C@H]2/C(=C/C=C3/C[C@@H](O)C[C@H](F)C3=C)CCC[C@]12C)C([2H])([2H])[2H] the IC50 [3] was greater than 10 nM.
For CC(C)(O)CCC[C@H](CC#CC(O)(C(F)(F)F)C(F)(F)F)[C@H]1CC[C@H]2/C(=C/C=C3C[C@@H](O)C[C@H](O)C3)CCC[C@]12C, the Activity (NB-4 [1]; tested as the 2H-labelled form) was “Active” and the Activity (NB-4 [2]; tested as the 2H-labelled form) was “Active”.
With C=C1/C(=C\C=C2/CCC[C@]3(C)[C@@H]([C@H](CC#CC(O)(C(F)(F)F)C(F)(F)F)CCCC(C)(C)O)CC[C@@H]23)C[C@@H](O)C[C@@H]1F the Activity (NB-4 [1]; tested as the 2H-labelled form) was “Active” and the Activity (NB-4 [2]; tested as the 2H-labelled form) was “Active”.
For C=C1/C(=C\C=C2/CCC[C@]3(C)[C@@H]([C@H](CC#CC(O)(C(F)(F)F)C(F)(F)F)CCCC(C)(C)O)CC[C@@H]23)C[C@@H](O)C[C@@H]1O, the Activity (NB-4 [1]; tested as the 2H-labelled form) was “Active” and the Activity (NB-4 [2]; tested as the 2H-labelled form) was “Active”.
With CC(C)(O)CCC[C@@H](CC#CC(O)(C(F)(F)F)C(F)(F)F)[C@H]1CC[C@H]2/C(=C/C=C3C[C@@H](O)C[C@H](O)C3)CCC[C@]12C the Activity (NB-4 [1]; tested as the 2H-labelled form) was “Active” and the Activity (NB-4 [2]; tested as the 2H-labelled form) was “Active”.
For C=C1/C(=C\C=C2/CCC[C@]3(C)[C@@H]([C@@H](CC#CC(O)(C(F)(F)F)C(F)(F)F)CCCC(C)(C)O)CC[C@@H]23)C[C@@H](O)C[C@@H]1O, the Activity (NB-4 [1]; tested as the 2H-labelled form) was “Active” and the Activity (NB-4 [2]; tested as the 2H-labelled form) was “Active”.
For C=C1/C(=C\C=C2/CCC[C@]3(C)[C@@H]([C@H](C/C=C\C(O)(C(F)(F)F)C(F)(F)F)CCCC(C)(C)O)CC[C@@H]23)C[C@@H](O)C[C@@H]1F, the Activity (NB-4 [1]; tested as the 2H-labelled form) was “Active” and the Activity (NB-4 [2]; tested as the 2H-labelled form) was “Active”.
In the case of CC(C)(O)CCC[C@@H](C/C=C\C(O)(C(F)(F)F)C(F)(F)F)[C@H]1CC[C@H]2/C(=C/C=C3C[C@@H](O)C[C@H](O)C3)CCC[C@]12C, the Activity (NB-4 [1]; tested as the 2H-labelled form) is reported as “Active” and the Activity (NB-4 [2]; tested as the 2H-labelled form) is reported as “Active”.
